The source made the active and inactive calls. No cut-off for these calls is given here.
Tests used:
Rattus norvegicus [1] = assay: Induction of bone formation in ovariectomized rat assessed as increase in trabecular bone volume percentage at 7.5 mg/kg/day, po after 3 months; assay type: functional, organism-based; conditions: Trabecula
In short: (§1)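 Female rats (205–235 g) randomized by body weight, n = 7 per group: sham, ovariectomized with vehicle, ovariectomized with raloxifene 5 mg/kg/day, and ovariectomized with compound at 7.5, 15 or 30 mg/kg/day. All dosing oral for 3 months. Undecalcified proximal tibia sections analysed by histomorphometry, with comparisons against the sham and ovariectomized groups.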

Rattus norvegicus [2] = assay: Toxicity in rat assessed as pathological changes in heart at 150 mg/kg/day, po after 3 months by histomorphology; assay type: organism-based; set-up: route oral; conditions: in vivo
In short: (§2)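 Rats, n = 7, given oral doses of 150 mg/kg/day for 3 months. Heart, liver, spleen, lung and kidney examined histologically for pathological change.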

Mus musculus [3] = assay: Induction of bone formation in SAMP6 mouse right femora assessed as trabecular resorption surface percentage at 30 mg/kg/day, po measured after 3 months by bone histomorphometry; assay type: functional, Trabecula
In short: (§3)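 SAMP6 mice, 5 months old, n = 5 per group (3 male, 2 female), randomized by initial BMD. Given compound in 0.5% methylcellulose by gavage daily for 3 months. Proximal third of the right femur fixed in 4% paraformaldehyde, cut as undecalcified sections, and scored by image analysis for histomorphometry.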

Mus musculus [4] = assay: Induction of bone mineral density in SAMP6 mouse assessed as whole body BMD at 30 mg/kg/day, po measured after 2 months
Mus musculus [5] = assay: Toxicity in SAMP6 mouse assessed as change in 24 hrs food consumption at 30 mg/kg/day, po after 3 months; assay type: organism-based; set-up: route oral; conditions: in vivo
In short: (§4)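 SAMP6 mice, n = 5 per group, dosed orally at 30 mg/kg/day in 0.5% methylcellulose for 3 months. Heart, liver, spleen, lung and kidney harvested, weighed and examined histologically. Organ/body weight indexes, body weight, and 24 h water and food intake (g/g body weight) compared with vehicle controls.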

Mus musculus [6] = assay: Induction of bone mineral density in SAMP6 mouse assessed as whole body BMD at 30 mg/kg/day, po measured after 3 months; assay type: functional
In short: (§5)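 SAMP6 mice, 5 months old, n = 5 per group, given compound in 0.5% methylcellulose by gavage daily. Dual-energy X-ray absorptiometry under pentobarbital anaesthesia (50 mg/kg ip), animals prone, at 0, 4, 8 and 12 weeks of treatment. Regions of interest were whole body, spine and left hind leg.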

Rattus norvegicus [7] = assay: Prevention of bone loss in ovariectomized rat assessed as increase in number, thickness, area and connectivity of trabecula at 30 mg/kg/day, po after 3 months by histomorphometry Leica Qwin image analysis; assay type: functional, organism-based; in short: as §1
Mus musculus [8] = assay: Toxicity in SAMP6 mouse assessed as pathological changes in kidney at 30 mg/kg/day, po after 3 months by histomorphology; assay type: organism-based; set-up: route oral; conditions: in vivo; in short: as §4
Mus musculus [9] = assay: Induction of BMP2 expression in SAMP6 mouse osteoblast at 10 mg/kg/day, po after 3 months by immunohistochemical analysis; assay type: functional, organism-based
In short: (§6)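 SAMP6 mice, 5 months old, male and female, n = 5 per group (3 male, 2 female). Dosed by gavage with compound suspended in 0.5% methylcellulose daily for 3 months; the vehicle group received methylcellulose only. Proximal third of the left femur fixed in 4% neutral paraformaldehyde for 24 h, decalcified in 10% EDTA at 4 °C for 4 weeks, then frozen-sectioned at 5 μm. Stained with rabbit polyclonal anti-BMP-2 and an alkaline phosphatase secondary. BMP-2-positive area was taken as a percentage of bone tissue area, averaged over five fields below the epiphyseal plate.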

Mus musculus [10] = assay: Toxicity in SAMP6 mouse assessed as increase in body weight at 30 mg/kg/day, po after 3 months; assay type: organism-based; set-up: route oral; conditions: in vivo; in short: as §4
Mus musculus [11] = assay: Toxicity in SAMP6 mouse assessed as pathological changes in lung at 30 mg/kg/day, po after 3 months by histomorphology; assay type: organism-based; set-up: route oral; conditions: in vivo; in short: as §4
Mus musculus [12] = assay: Induction of bone mineral density in SAMP6 mouse assessed as left hind leg BMD at 30 mg/kg/day, po measured after 3 months; assay type: functional; in short: as §5
Mus musculus [13] = assay: Induction of BMP2 expression in SAMP6 mouse cartilage cells at 30 mg/kg/day, po after 3 months by immunohistochemical analysis; assay type: functional, organism-based; in short: as §6
Rattus norvegicus [14] = assay: Toxicity in rat assessed as pathological changes in liver at 150 mg/kg/day, po after 3 months by histomorphology; assay type: organism-based; set-up: route oral; conditions: in vivo; in short: as §2
[15] = Induction of BMP2 expression in mouse calcarial MC3T3-E1 cells stably transfected with mouse BMP2 promotor-luciferase assessed as upregulation rate at 4 uM; assay type: functional, cell-based
In short: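 Reporter assay in murine calvarial MC3T3-E1 cells stably carrying the mouse BMP-2 promoter fused to firefly luciferase (pGL4BMP-2). Cells grown in DMEM with 10% heat-inactivated FBS at 37 °C and 5% CO2. Test compounds at 4.0 μM; lovastatin at 0.4 μM as positive control; 0.1% DMSO as negative control. Up-regulation rate = (RLU of test − RLU of negative control)/RLU of negative control × 100.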

Rattus norvegicus [16] = assay: Induction of bone formation in ovariectomized rat assessed as decrease in trabecular resorption surface percentage at 30 mg/kg/day, po after 3 months; assay type: functional, organism-based; conditions: Trabecula; in short: as §1
Rattus norvegicus [17] = assay: Induction of bone formation in ovariectomized rat assessed as decrease in trabecular resorption surface percentage at 15 mg/kg/day, po after 3 months; assay type: functional, organism-based; conditions: Trabecula; in short: as §1
Mus musculus [18] = assay: Induction of bone mineral density in SAMP6 mouse assessed as spine BMD at 30 mg/kg/day, po measured after 3 months; assay type: functional; in short: as §5
Rattus norvegicus [19] = assay: Induction of bone formation in ovariectomized rat assessed as increase in trabecular bone volume percentage at 30 mg/kg/day, po after 3 months; assay type: functional, organism-based; conditions: Trabecula; in short: as §1
Mus musculus [20] = assay: Toxicity in SAMP6 mouse assessed as change in 24 hrs water consumption at 30 mg/kg/day, po after 3 months; assay type: organism-based; set-up: route oral; conditions: in vivo; in short: as §4
Mus musculus [21] = assay: Toxicity in SAMP6 mouse assessed as pathological changes in liver at 30 mg/kg/day, po after 3 months by histomorphology; assay type: organism-based; set-up: route oral; conditions: in vivo; in short: as §4
Mus musculus [22] = assay: Induction of BMP2 expression in SAMP6 mouse osteoblast at 30 mg/kg/day, po after 3 months by immunohistochemical analysis; assay type: functional, organism-based; in short: as §6
[23] = Toxicity in po dosed Kunming mouse assessed as mortality treated for 3 days measured after 17 days; assay type: organism-based; conditions: in vivo
In short: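 Male and female Kunming mice (18-21 g), six per group (three males, three females), were dosed orally at 500 or 700 (mg/kg)/day for 3 days. They were closely watched for deaths over the 3 dosing days and the following 14 days (17 days in total).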

[24] = Toxicity in ip dosed Kunming mouse assessed as mortality treated for 3 days measured after 17 days; assay type: organism-based; conditions: in vivo
Mus musculus [25] = assay: Induction of bone formation in SAMP6 mouse right femora assessed as trabecular formation surface percentage at 30 mg/kg/day, po measured after 3 months by bone histomorphometry; assay type: functional, Trabecula; in short: as §3
Rattus norvegicus [26] = assay: Induction of bone formation in ovariectomized rat assessed as decrease in trabecular resorption surface percentage at 7.5 mg/kg/day, po after 3 months; assay type: functional, organism-based; conditions: Trabecula; in short: as §1
Mus musculus [27] = assay: Induction of BMP2 expression in SAMP6 mouse bone marrow stroma at 30 mg/kg/day, po after 3 months by immunohistochemical analysis; assay type: functional, organism-based; in short: as §6
Mus musculus [28] = assay: Toxicity in SAMP6 mouse assessed as pathological changes in spleen at 30 mg/kg/day, po after 3 months by histomorphology; assay type: organism-based; set-up: route oral; conditions: in vivo; in short: as §4
Rattus norvegicus [29] = assay: Toxicity in rat assessed as pathological changes in lung at 150 mg/kg/day, po after 3 months by histomorphology; assay type: organism-based; set-up: route oral; conditions: in vivo; in short: as §2

CC(=O)c1cc2ccccc2s1
Activity (Rattus norvegicus [1]): Active | Activity (Rattus norvegicus [2]): Non-toxic | Activity (Mus musculus [3]): 7.09% | Activity (Mus musculus [4]): Active | Activity (Mus musculus [5]): Non-toxic | Activity (Mus musculus [6]): 0.068 g/cm2 | Activity (Rattus norvegicus [7]): Active | Activity (Mus musculus [8]): Non-toxic | Activity (Mus musculus [9]): Active | Activity (Mus musculus [10]): Non-toxic | Activity (Mus musculus [11]): Non-toxic | Activity (Mus musculus [12]): 0.05 g/cm2 | Activity (Mus musculus [13]): inactive | Activity (Rattus norvegicus [14]): Non-toxic | Activity [15]: 35.6% | Activity (Rattus norvegicus [16]): Active | Activity (Rattus norvegicus [17]): Active | Activity (Mus musculus [18]): 0.086 g/cm2 | Activity (Rattus norvegicus [19]): Active | Activity (Mus musculus [20]): Non-toxic | Activity (Mus musculus [21]): Non-toxic | Activity (Mus musculus [22]): Active | LD50 at 408 h [23]: > 5000 mg/kg | LD50 at 408 h [24]: > 1580 mg/kg | Activity (Mus musculus [25]): 5.89% | Activity (Rattus norvegicus [26]): Active | Activity (Mus musculus [27]): Active | Activity (Mus musculus [28]): Non-toxic | Activity (Rattus norvegicus [29]): Non-toxic

— ChEMBL document CHEMBL1156262, “Substituted benzothiophene or benzofuran derivatives as a novel class of bone morphogenetic protein-2 up-regulators: synthesis, structure-activity relationships, and preventive bone loss efficacies in senescence accelerated mice (SAMP6) and ovariectomized rats” (J Med Chem, 2010)
